A selection: hits, their analogues and other compounds. The true share with any hit is near 2.1%.
A3A deaminase: inhibitors of human APOBEC3A DNA deaminase | recombinant A3A, FAM/TAMRA ssDNA deamination fluorescence | inhibition, % at 20 µM | P31941 | hit rate 0.41% among 330,000;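 active = at least 40% inhibition at 20 µM here, with at most 30% in a related deaminase screen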;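 also: plate controls were A3A with DMSO for no effect and wells lacking A3A enzyme for full effect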
Target sequence (P31941 whole entry, looked up): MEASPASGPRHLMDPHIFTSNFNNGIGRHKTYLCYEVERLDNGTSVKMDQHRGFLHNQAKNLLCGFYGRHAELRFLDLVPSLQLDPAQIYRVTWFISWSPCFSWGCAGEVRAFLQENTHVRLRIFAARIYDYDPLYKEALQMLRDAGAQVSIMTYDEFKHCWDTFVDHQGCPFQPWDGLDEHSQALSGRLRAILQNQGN
A3G deaminase: blocks human APOBEC3G single-stranded DNA deamination; hit rate 0.28% among 330,000; Q9HC16; inhibition, % at 20 µM; recombinant A3G, ssDNA deamination FAM/TAMRA fluorescence;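 active = inhibition of at least 40% at 20 µM, with no more than 30% in the related APOBEC3A deaminase screen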;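 also: plate controls were DMSO wells with A3G for no effect and wells lacking A3G enzyme for full effect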
Target sequence (Q9HC16 whole entry, looked up): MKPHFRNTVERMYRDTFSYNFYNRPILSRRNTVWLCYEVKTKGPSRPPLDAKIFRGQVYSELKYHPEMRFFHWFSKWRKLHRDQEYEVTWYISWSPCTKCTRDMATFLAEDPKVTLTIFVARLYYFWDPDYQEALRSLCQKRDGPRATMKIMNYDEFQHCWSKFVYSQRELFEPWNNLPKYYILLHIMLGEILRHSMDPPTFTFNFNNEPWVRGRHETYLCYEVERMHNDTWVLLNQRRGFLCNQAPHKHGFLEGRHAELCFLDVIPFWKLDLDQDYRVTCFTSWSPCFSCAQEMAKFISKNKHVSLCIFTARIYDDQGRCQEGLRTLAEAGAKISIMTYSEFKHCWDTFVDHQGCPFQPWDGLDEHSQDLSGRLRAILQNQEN
SUMO Mot1 rescue: SUMOylation pathway inhibition by Mot1-301 growth rescue; hit rate 1% among 320,000; AID 2716; S. cerevisiae Mot1-301 growth rescue, ATP luminescence, 38.5C; percent above DMSO median, 100 means doubled; growth rescue, % at 18.8 µM;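 active = every valid replicate shows activation above 250% relative to neutral control wells; inactive = the rest, any valid replicate at or below 250%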;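 also: OY570 slx delta 5 strain wells were the positive control but not used for scaling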
C2C12 statin: suppressors of simvastatin-induced myotoxicity in C2C12 myotubes. ATP luminescence, 48 h; scaled: DMSO 0, geranylgeraniol control 100. rescue of ATP level, % at 7.49 µM. hit rate 0.78% among 330,000. AID 602340;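 active = mean ATP rescue above about 67%, or every replicate alone reaching that limit, limit read from the data, passing the limit was not always enough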;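 also: myotubes were challenged with 10 µM simvastatin during compound exposure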
ARFGAP1 inh: inhibits rat ARF GTPase activating protein 1; Q62848; Arfgap1-stimulated ARF1 GTP hydrolysis, GDP FP detection; inhibition, % at 16.5 µM; hit rate 0.26% among 360,000; AID 651572;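 active = inhibition above a per-plate limit, mean inhibition of low control wells plus 3 SD, cut at about 25% in these data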;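 also: 0% = DMSO wells with enzyme and 100% = wells lacking Arfgap1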
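Material: truncated rat Arfgap1 GAP domain; Incubation: compound-enzyme preincubation 20 min, reaction 120 min, detection 60 min, 25 °C; Read-out: percent inhibition of Arfgap1-stimulated GTP hydrolysis; Technique: FP, GDP Alexa 633 tracer displaced from anti-GDP antibody, 620/688 nm; Controls: No-Arfgap1 wells (100%) versus DMSO full-reaction wells (0%); Replication: single well per compound.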
ASAP1 inh: ASAP1 ArfGAP inhibition | Q9ULH1 | ASAP1-stimulated ARF1 GTP hydrolysis, GDP FP detection | inhibition, % at 16.5 µM | hit rate 0.19% among 360,000 | AID 624377; in the data active = inhibition above about 25%;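 also: 0% = vehicle with enzyme and substrate and 100% = no enzyme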
The depositor's hits bear a star; x = no result shown.

SMILES	A3A deaminase	A3G deaminase	SUMO Mot1 rescue	C2C12 statin	ARFGAP1 inh	ASAP1 inh
COc1ccc(NC(=O)/C=C/c2cccc(C(F)(F)F)c2)cn1	2	-13	72	-17	8	6
CCOC(=O)C(CC)n1cnc2c(nnn2-c2ccc(OC)cc2)c1=O (stereo not given)	3	-3	-1	98*	8	-3
O=C(/C=C/c1cccc([N+](=O)[O-])c1)Nc1ccc(NC(=O)c2cccs2)cc1	2	-5	474*	x	7	0
Cc1ccc(CNC(=O)CNS(=O)(=O)c2cccc3nsnc23)cc1	0	-2	-26	101*	3	0
Cc1cc(C(=O)Nc2cccc3c2O[C@H](CN(C)C(=O)Nc2ccc(F)cc2)[C@H](C)CN([C@@H](C)CO)C3=O)n(C)n1	x	x	x	6	x	x
N#Cc1cccc(-c2ccc([C@H]3[C@@H](CO)N4CCCCN(C(=O)Nc5cccc(F)c5)C[C@@H]34)cc2)c1	x	x	x	-29	x	x
CC(=O)NC[C@H]1[C@@H](c2ccccc2)[C@@H](CO)N1C(=O)Cc1ccncc1	x	x	x	1	x	x
C[C@H](CO)N1C[C@H](C)[C@@H](CN(C)C(=O)NC2CCCC2)Oc2ncc(-c3ccncc3)cc2C1=O	x	x	x	3	x	x
Cn1nnnc1Sc1ncnc2scc(Br)c12	-6	-11	342*	-19	4	-1
CC(C)C#Cc1ccc2c(c1)O[C@H](CN(C)C(=O)c1ccccn1)[C@@H](C)CN([C@H](C)CO)S2(=O)=O	x	x	x	-5	x	x
Cn1cnnc1SCC(=O)Nc1ccc(Br)cc1F	-2	-6	-7	71*	14	-4
C[C@@H]1CN([C@H](C)CO)C(=O)c2cc(NC(=O)Nc3ccc(C(F)(F)F)cc3)ccc2O[C@@H]1CN(C)Cc1ccc(C(=O)Nc2ccccc2N)cc1	x	x	x	113*	x	x
Cn1c(-c2ccccc2)cnc1NCc1ccc(-c2ccccc2)cc1	-5	-5	383*	-6	8	-4
Cc1cccc(NC(=O)C2CCCN(S(=O)(=O)c3cccc4nsnc34)C2)n1 (stereo not given)	-1	3	-11	108*	-9	-5
c1coc(-c2nc3ccccc3s2)c1	x	x	x	120*	-3	9
CC(Oc1ccc2ccc(=O)oc2c1)C(=O)NCCCn1ccnc1 (stereo not given)	-1	-2	145	96*	6	-6
CN1C(=O)C2(c3ccccc31)C1CCCC=C1C(C#N)=C(N)C2(C#N)C#N (stereo not given)	-3	-3	-3	155*	6	5
Cc1nn(-c2ccccc2)c(N)c1C(c1ccc(C(C)C)cc1)c1c(C)nn(-c2ccccc2)c1N	0	-6	409*	x	9	5
N#Cc1c2n(c3c(=O)n(Cc4ccc(Cl)cc4)cnc13)CCCCC2	-3	-1	19	95*	8	20
CC(C)C#Cc1ccc([C@H]2[C@@H](CO)N(C(=O)c3ccccn3)[C@H]2C#N)cc1	x	x	x	4	x	x
O=C(c1ccc([N+](=O)[O-])o1)N1CCN(c2nc3ccc(F)cc3s2)CC1	-1	-4	-40	68*	-1	0
C[C@@H]1CN([C@H](C)CO)C(=O)c2cccc(NC(=O)C3CC3)c2O[C@H]1CN(C)S(=O)(=O)c1ccccc1	x	x	x	-2	x	x
Cc1ccc(S(=O)(=O)n2nc(OC(=O)C3CCCCC3)cc2N)cc1	2	0	4	-4	11	13
CCOC(=O)c1ccc(-c2c(C(=O)OCC)oc3cc(O)c(CC)cc3c2=O)o1	0	-2	0	100*	-2	5
O=C(C[C@H]1C[C@H]2c3cc(NC(=O)c4ccc5c(c4)OCO5)ccc3O[C@H]2[C@H](CO)O1)NCc1ccc(Cl)cc1	x	x	x	7	x	x
SMILES	A3A deaminase	A3G deaminase	SUMO Mot1 rescue	C2C12 statin	ARFGAP1 inh	ASAP1 inh
CCC(CC)C(=O)Nc1nnc(SCC(=O)NC(C)(C)C)s1	-4	-8	924*	x	-3	8
CO[C@H]1CN(C)C(=O)c2ccc(NC(C)=O)cc2OC[C@@H](C)N(C(=O)C2CCCCC2)C[C@H]1C	x	x	x	9	x	x
COc1cccc(-n2nnc3c(=O)n(CC(=O)N4CCC(C)CC4)cnc32)c1	1	-3	-3	2	-3	-9
CCC(=O)N1C[C@@H](C)[C@@H](OC)CN(C)C(=O)c2ccc(NC(=O)C3CC3)cc2OC[C@H]1C	x	x	x	-26	x	x
CO[C@H]1CN(C)C(=O)c2ccc(NC(=O)C3CC3)cc2OC[C@@H](C)N(Cc2cccnc2)C[C@H]1C	x	x	x	-10	x	x
Cc1cccc(NC(=O)CSc2cccc3cccnc23)c1	-1	1	-7	9	-11	-13
COc1ccc(N2CCN(C(=O)CCNC(=O)c3ccc(C(C)(C)C)cc3)CC2)cc1	-2	-1	2	x	4	6
COCCNC(=O)[C@@H]1[C@@H](CO)[C@@H]2Cn3c(ccc(-c4ccccc4F)c3=O)[C@H]1N2S(C)(=O)=O	x	x	x	-22	x	x
CN(C)C(=O)C[C@H]1C[C@H]2c3cc(NC(=O)C4CCC4)ccc3O[C@H]2[C@@H](CO)O1	x	x	x	-1	x	x
Cc1ccc(C2/C(=C(/O)c3cnn(-c4ccccc4)c3C)C(=O)C(=O)N2CCN2CCOCC2)o1 (stereo not given)	1	1	2	126*	0	-18
CC1(C)N=C(N)N=C(N)N1c1ccc(F)cc1F	1	6	6	104*	-6	-5
C[C@@H]1CN([C@@H](C)CO)C(=O)c2cc(C#CC3CCCCC3)cnc2O[C@H]1CN(C)C	x	x	x	-132	x	x
COc1ccccc1C(=O)NCC(=O)OC(C)C(=O)NC(=O)NC1CCCCC1 (stereo not given)	-14	-5	6	87*	-14	-6
Cc1nc2cc(NC(=O)C3COc4ccccc4O3)ccc2s1 (stereo not given)	39	5	71	-3	4	1
CC(C)N=C(Nc1cccnc1)c1ccccc1	2	-7	-17	-14	0	2
NC(=O)C1CCN(C2CC(=O)N(c3cccc(F)c3)C2=O)CC1 (stereo not given)	-3	-5	-6	-2	-2	-8
Cc1ccc(S(=O)(=O)Nc2ccc3c(c2)C(=O)N(C)[C@H]2CC[C@@H](CC(=O)O)O[C@@H]2CO3)cc1	x	x	x	17	x	x
CCOC(=O)c1c(N)c(C#N)c2n1CCCC2	-4	-6	2	113*	8	-7
CCOC(=O)C1C(c2cc(OC)c(OC)c(OC)c2)NC(=S)NC1(O)C(F)(F)F (stereo not given)	-2	-4	6	101*	-9	10
CCC(C)c1cc(S(=O)(=O)N2CCOCC2)ccc1OC (stereo not given)	-2	6	-2	82*	-7	5
COc1ccc(-n2cc(-c3ccc(OC)c(OC)c3)[nH]c2=S)cc1	0	-6	545*	0	16	9
C[C@@H]1CCCCO[C@H](CN(C)C(=O)Nc2cccc3ccccc23)[C@H](C)CN([C@@H](C)CO)C(=O)c2cc(NS(=O)(=O)c3ccc(Cl)cc3)ccc2O1	x	x	x	192*	x	x
Cc1ccc(NC(=O)COc2ccc(/C=C3/SC(=Nc4ccccc4)N(Cc4cccnc4)C3=O)cc2)cc1	0	-8	-7	80*	13	6
CCOC(=O)c1[nH]c(C)c(C(=O)Nc2ccc(F)cc2)c1C	-7	-1	-7	1	-11	7

Source: PubChem BioAssay (several laboratories)
